Assay results reported in ChEMBL document CHEMBL4616646, “Synthesis and Cytotoxicity Studies of Stilbene Long-Chain Fatty Acid Conjugates” (J Nat Prod, 2020).

Legend:
NCI-H460 = experiment: Cytotoxicity against human NCI-H460 cells after 68 hrs by MTT assay; assay type: functional, cell-based; settings: NCI-H460, 68 h
How it was run: (§1)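 Cells grown in DMEM with 10% FBS and 1% P/S at 37 °C under 5% CO₂, trypsinized and seeded at ~5 × 10⁴ cells per well. Test drugs added after attachment at 0.1 to 100 μM. After 68 h, MTT (4 mg/mL) added for 4 h, supernatant discarded, formazan dissolved in DMSO, absorbance read at 570 nm. IC50 taken as concentration giving ~50% survival; mean ± SD of three independent experiments.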

KB 3-1 = experiment: Cytotoxicity against human KB3-1 cells after 68 hrs by MTT assay; assay type: functional, cell-based; settings: KB 3-1, 68 h; how it was run: as §1
HEK293 = experiment: Cytotoxicity against HEK293 cells after 68 hrs by MTT assay; assay type: cell-based; settings: Homo sapiens, HEK293, 68 h; how it was run: as §1
MCF7 = experiment: Cytotoxicity against human MCF7 cells after 68 hrs by MTT assay; assay type: functional, cell-based; settings: MCF7, 68 h; how it was run: as §1

Compound: CC/C=C\C/C=C\C/C=C\CCCCCCCC(=O)Oc1cc(/C=C\c2cc(OC)c(OC)c(OC)c2)ccc1OC
- IC50 (NCI-H460): 10 nM
- IC50 (KB 3-1): 30 nM
- IC50 (HEK293): 23 nM
- IC50 (MCF7): > 10000 nM

Compound: COc1ccc(/C=C/c2cc(OC)c(OC)c(OC)c2)cc1O [E-COMBRETASTATIN A-4]
- IC50 (NCI-H460): 250 nM
- IC50 (KB 3-1): 100 nM
- IC50 (HEK293): 200 nM
- IC50 (MCF7): 110 nM

Compound: CCCCC/C=C\C/C=C\CCCCCCCC(=O)Oc1cc(/C=C/c2cc(OC)c(OC)c(OC)c2)ccc1OC
- IC50 (NCI-H460): 2400 nM
- IC50 (KB 3-1): 4900 nM
- IC50 (HEK293): 2600 nM
- IC50 (MCF7): > 10000 nM

Compound: CCCCCCCCCCCCCCCCCC(=O)Oc1cc(/C=C/c2cc(OC)c(OC)c(OC)c2)ccc1OC
- IC50 (NCI-H460): > 10000 nM
- IC50 (KB 3-1): > 10000 nM
- IC50 (HEK293): 2900 nM
- IC50 (MCF7): > 10000 nM

Compound: COc1cc2c(c(OC)c1OC)-c1ccc(OC)c(=O)cc1[C@@H](NC(C)=O)CC2 [COLCHICINE]
- IC50 (NCI-H460): 60 nM
- IC50 (KB 3-1): 20 nM
- IC50 (HEK293): 20 nM
- IC50 (MCF7): 60 nM

Compound: COc1ccc(/C=C\c2cc(OC)c(OC)c(OC)c2)cc1O [COMBRETASTATIN A4]
- IC50 (NCI-H460): 10 nM
- IC50 (KB 3-1): 10 nM
- IC50 (HEK293): 10 nM
- IC50 (MCF7): 90 nM

Compound: CC/C=C\C/C=C\C/C=C\CCCCCCCC(=O)Oc1cc(/C=C/c2cc(OC)c(OC)c(OC)c2)ccc1OC
- IC50 (NCI-H460): > 10000 nM
- IC50 (KB 3-1): 2400 nM
- IC50 (HEK293): 2400 nM
- IC50 (MCF7): > 10000 nM

Compound: CC/C=C\C/C=C\C/C=C\CCCCCCCC(=O)Oc1ccc(/C=C/c2cc(OC)c(OC)c(OC)c2)cc1OC
- IC50 (NCI-H460): > 100000 nM
- IC50 (KB 3-1): > 100000 nM
- IC50 (HEK293): > 100000 nM
- IC50 (MCF7): > 100000 nM

Compound: CCCCCCCCCCCCCCCCCC(=O)Oc1ccc(/C=C/c2cc(OC)c(OC)c(OC)c2)cc1OC
- IC50 (NCI-H460): > 100000 nM
- IC50 (KB 3-1): > 100000 nM
- IC50 (HEK293): > 100000 nM
- IC50 (MCF7): > 100000 nM

Compound: CCCCCCCC/C=C\CCCCCCCC(=O)Oc1ccc(/C=C/c2cc(OC)c(OC)c(OC)c2)cc1OC
- IC50 (NCI-H460): > 100000 nM
- IC50 (KB 3-1): > 100000 nM
- IC50 (HEK293): > 100000 nM
- IC50 (MCF7): > 100000 nM

Compound: CCCCC/C=C\C/C=C\CCCCCCCC(=O)Oc1cc(/C=C\c2cc(OC)c(OC)c(OC)c2)ccc1OC
- IC50 (NCI-H460): 20 nM
- IC50 (KB 3-1): 20 nM
- IC50 (HEK293): 20 nM
- IC50 (MCF7): > 10000 nM

Compound: CCCCCCCC/C=C\CCCCCCCC(=O)Oc1cc(/C=C\c2cc(OC)c(OC)c(OC)c2)ccc1OC
- IC50 (NCI-H460): 310 nM
- IC50 (KB 3-1): 30 nM
- IC50 (HEK293): 30 nM
- IC50 (MCF7): > 10000 nM

Compound: CCCCCCCCCCCCCCCCCC(=O)Oc1cc(/C=C\c2cc(OC)c(OC)c(OC)c2)ccc1OC
- IC50 (NCI-H460): 30 nM
- IC50 (KB 3-1): 30 nM
- IC50 (HEK293): 30 nM
- IC50 (MCF7): 240 nM

Compound: CCCCC/C=C\C/C=C\CCCCCCCC(=O)Oc1ccc(/C=C/c2cc(OC)c(OC)c(OC)c2)cc1OC
- IC50 (NCI-H460): > 100000 nM
- IC50 (KB 3-1): > 100000 nM
- IC50 (HEK293): > 100000 nM
- IC50 (MCF7): > 100000 nM

Compound: CCCCCCCCCCCCCCCCCC(=O)Oc1ccc(/C=C\c2cc(OC)c(OC)c(OC)c2)cc1OC
- IC50 (NCI-H460): > 10000 nM
- IC50 (KB 3-1): 3100 nM
- IC50 (HEK293): 3900 nM
- IC50 (MCF7): 7700 nM
